Reference: ChEMBL document CHEMBL4364265, “Oridonin derivatives as potential anticancer drug candidates triggering apoptosis through mitochondrial pathway in the liver cancer cells” (Eur J Med Chem, 2019)
Activity calls are given as the source filed them. The calls are words filed in the database; no cut-off is given here.

Tests used:
[1] = tested on: HepG2; test: Induction of cell cycle arrest in human HepG2 cells assessed as accumulation at S phase at 1 uM incubated for 24 hrs by PI staining based flow cytometric analysis (reference value: 35.46%); format: functional
[2] = tested on: PLC-PRF-5; test: Induction of cell cycle arrest in human PLC/PRF/5 cells assessed as accumulation at G2 phase at 0.25 uM incubated for 24 hrs by PI staining based flow cytometric analysis (reference value: 18.05%); format: functional
[3] = tested on: PLC-PRF-5; test: Induction of cell cycle arrest in human PLC/PRF/5 cells assessed as accumulation at G1 phase at 0.5 uM incubated for 24 hrs by PI staining based flow cytometric analysis (reference value: 34.78%); format: functional
[4] = tested on: L02; test: Cytotoxicity against human LO2 cells incubated for 72 hrs by CCK8 cells; format: cell-based; conditions: L02, 72 h
Outline: (§1)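 CCK-8 proliferation assay. 10,000 cells per well were preincubated 24 h at 37 °C with 5% CO2, then given compound dissolved in DMSO and incubated 72 h. CCK-8 was added for 4 h and absorbance read at 450 nm. IC50 was taken from dose-response curves as mean ± SEM of at least three independent experiments, with paclitaxel as positive control. HepG2 and L-O2 were grown in DMEM/10% FBS; A549 and RPMI-8226 in RPMI 1640/10% FBS.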

[5] = tested on: HepG2; test: Antiproliferative activity against human HepG2 cells incubated for 72 hrs by CCK8 cells; format: functional, cell-based; conditions: HepG2, 72 h; outline: as §1
[6] = tested on: HepG2; test: Induction of apoptosis in human HepG2 cells assessed as necrotic cells at 0.25 uM incubated for 24 hrs by annexin V staining based cell counting method (reference value: 3.40%); format: functional
[7] = tested on: HepG2; test: Induction of apoptosis in human HepG2 cells assessed as change in p53 protein expression level at 0.25 to 1.25 uM incubated for 24 hrs by Western blot analysis; format: functional, cell-based
Outline: (§2)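 Cells were treated 24 h in DMEM with 0, 0.25, 0.5, 1.0 or 1.25 µM compound. Adherent and floating cells were lysed in RIPA on ice and protein measured by BCA. Equal protein was run on 7.5–12.5% SDS-PAGE and transferred to PVDF. Membranes were blocked in 5% milk/PBST, incubated with primary antibody overnight at 4 °C, and detected by ECL.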

[8] = Toxicity in nude mouse xenografted with human PLC/PRF/5 cells assessed as change in body weight at 10 mg/kg, iv administrated once every 3 days for 4 weeks; format: organism-based; conditions: in vivo
Outline: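 Nude mice were inoculated subcutaneously in the right forelimb with 2 × 10⁷ PLC/PRF/5 cells in 0.2 mL saline. At about 120 mm³, mice were randomized into 3 groups of 6. Dosing was i.v. once every three days for 4 weeks, with vehicle 10% N-methylpyrrolidone/12% Tween-80/78% saline. Body weight was recorded daily.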

[9] = tested on: HepG2; test: Induction of apoptosis in human HepG2 cells assessed as live cells at 0.5 uM incubated for 24 hrs by annexin V staining based cell counting method (reference value: 87.35%); format: functional
[10] = tested on: HepG2; test: Induction of apoptosis in human HepG2 cells assessed as late apoptotic cells at 0.25 uM incubated for 24 hrs by annexin V staining based cell counting method (reference value: 5.65%); format: functional
[11] = tested on: HepG2; test: Induction of apoptosis in human HepG2 cells assessed as upregulation of Bax protein expression level incubated for 24 hrs by Western blot analysis; format: functional, cell-based; outline: as §2
[12] = tested on: PLC-PRF-5; test: Induction of ROS generation in human PLC/PRF/5 cells by DCFH-DA staining-based flow cytometric analysis; format: functional, cell-based
Outline: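 Cells were treated with 0, 0.25, 0.5 or 1 µM compound, stained with 10 µM DCFH-DA for 20 min at 37 °C, washed three times, resuspended in PBS and read by flow cytometry. Data are mean ± SD of three independent experiments.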

[13] = tested on: PLC-PRF-5; test: Induction of apoptosis in human PLC/PRF/5 cells assessed as late apoptotic cells at 0.5 uM incubated for 24 hrs by annexin V staining based cell counting method (reference value: 4.81%); format: functional
[14] = tested on: PLC-PRF-5; test: Induction of apoptosis in human PLC/PRF/5 cells assessed as late apoptotic cells at 0.25 uM incubated for 24 hrs by annexin V staining based cell counting method (reference value: 4.81%); format: functional
[15] = tested on: PLC-PRF-5; test: Induction of cell cycle arrest in human PLC/PRF/5 cells assessed as accumulation at G1 phase at 1 uM incubated for 24 hrs by PI staining based flow cytometric analysis (reference value: 34.78%); format: functional
[16] = tested on: PLC-PRF-5; test: Inhibition of colony formation in human PLC/PRF/5 cells at 0.5 uM incubated for 10 days by crystal violet staining based microscopic method relative to control; format: functional; conditions: PLC-PRF-5, 240 h
Outline: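 Five hundred cells plated per 30 mm dish and left 12 h. Medium with compound was added (0, 0.1, 0.5, 1 µM) or DMSO as negative control, and cells grew 10 days. Colonies were fixed in methanol 15 min, stained with 0.1% crystal violet 15 min, photographed and counted. Colony size was checked by microscope. Relative colony number is mean ± SD of ≥3 independent experiments.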

[17] = tested on: PLC-PRF-5; test: Induction of apoptosis in human PLC/PRF/5 cells assessed as upregulation of Bax protein expression level incubated for 24 hrs by Western blot analysis; format: functional, cell-based; outline: as §2
[18] = tested on: PLC-PRF-5; test: Induction of apoptosis in human PLC/PRF/5 cells assessed as live cells at 0.25 uM incubated for 24 hrs by annexin V staining based cell counting method (reference value: 88.95%); format: functional
[19] = tested on: HepG2; test: Induction of apoptosis in human HepG2 cells assessed as early apoptotic cells at 1 uM incubated for 24 hrs by annexin V staining based cell counting method (reference value: 3.60%); format: functional
[20] = tested on: RPMI-8226; test: Antiproliferative activity against human RPMI8226 cells incubated for 72 hrs by CCK8 cells; format: functional, cell-based; conditions: RPMI-8226, 72 h; outline: as §1
[21] = Half life in human plasma measured for 5 to 120 mins by LC-MS/MS analysis; format: ADME, cell-free
Outline: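 Compound at an initial 5000 ng/mL was incubated in human plasma at 37 °C. 100 µL aliquots were taken at 0–120 min and extracted with methanol plus tyrosine internal standard, then centrifuged and filtered. Extracts were analysed by LC-MS/MS on a triple-quadrupole instrument with ESI.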

[22] = tested on: HepG2; test: Induction of apoptosis in human HepG2 cells assessed as late apoptotic cells at 0.5 uM incubated for 24 hrs by annexin V staining based cell counting method (reference value: 5.65%); format: functional
[23] = tested on: PLC-PRF-5; test: Induction of apoptosis in human PLC/PRF/5 cells assessed as necrotic cells at 0.25 uM incubated for 24 hrs by annexin V staining based cell counting method (reference value: 0.59%); format: functional
[24] = tested on: PLC-PRF-5; test: Induction of apoptosis in human PLC/PRF/5 cells assessed as early apoptotic cells at 1 uM incubated for 24 hrs by annexin V staining based cell counting method (reference value: 5.65%); format: functional
[25] = tested on: HepG2; test: Induction of cell cycle arrest in human HepG2 cells assessed as accumulation at G2 phase at 0.25 uM incubated for 24 hrs by PI staining based flow cytometric analysis (reference value: 25.55%); format: functional
[26] = tested on: PLC-PRF-5; test: Induction of cell cycle arrest in human PLC/PRF/5 cells assessed as accumulation at S phase at 0.5 uM incubated for 24 hrs by PI staining based flow cytometric analysis (reference value: 42.03%); format: functional

**Q.** With `C=C1C(=O)[C@]23[C@H](OC(=O)/C=C/c4ccc(OC)cc4)[C@H]1CC[C@H]2[C@@]12CO[C@]3(O)[C@@H](O)[C@@H]1C(C)(C)CC[C@@H]2O` as the compound, how does the Activity [1] read?
**A.** 30.88%

**Q.** And the Activity [2]?
**A.** 12.59%

**Q.** And the Activity [3]?
**A.** 43.49%

**Q.** What about the IC50 [4] of the same compound?
**A.** 1470 nM

**Q.** What about the IC50 [5] of the same compound?
**A.** 1360 nM

**Q.** And the Activity [6]?
**A.** 7.05%

**Q.** And the Activity [7]?
**A.** inactive

**Q.** And the Activity [8]?
**A.** Non-Toxic

**Q.** What about the Activity [9] of the same compound?
**A.** 77.75%

**Q.** And the Activity [10]?
**A.** 5.7%

**Q.** What about the Activity [11] of the same compound?
**A.** Dose-dependent effect

**Q.** And the Activity [12]?
**A.** Dose-dependent effect

**Q.** And the Activity [13]?
**A.** 18.84%

**Q.** What about the Activity [14] of the same compound?
**A.** 9.14%

**Q.** What about the Activity [15] of the same compound?
**A.** 45.41%

**Q.** What about the inhibition at 0.5 µM [16] of the same compound?
**A.** 100%

**Q.** What about the Activity [17] of the same compound?
**A.** Dose-dependent effect

**Q.** What about the Activity [18] of the same compound?
**A.** 80.53%

**Q.** And the Activity [19]?
**A.** 21.8%

**Q.** What about the IC50 [20] of the same compound?
**A.** 8560 nM

**Q.** What about the half-life [21] of the same compound?
**A.** 2 h

**Q.** What about the Activity [22] of the same compound?
**A.** 7.55%

**Q.** And the Activity [23]?
**A.** 0.91%

**Q.** What about the Activity [24] of the same compound?
**A.** 29.39%

**Q.** And the Activity [25]?
**A.** 24.78%

**Q.** What about the Activity [26] of the same compound?
**A.** 39.83%
